Test [1] deals with anti-mitragynine antibody. In words: Cross-reactivity study by CI-ELISA. To be noted: for IC50 values: CI-ELISA, compounds at 0.001–50.0 μg/mL, 4PL fit; for cross-reactivity (%): calculated from IC50 values relative to mitragynine (eq 3). It is filed as binding, rabbit. Put shortly:
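Plates coated overnight (16 h) at 4 °C with mitragynine-OVA at 0.25 μg/mL in PBS pH 7.4, washed three times in PBS, then blocked with 5% (w/v) skimmed blocker. Rabbit polyclonal IgG raised against C22-MG-cBSA was used at 1/1000 v/v in 0.05% Tween 20 and pre-incubated with test compound before transfer to wells. Detection used goat anti-rabbit-HRP at 1/2500 v/v.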

The conditions of test [2]: ELISA with pre-incubation (inhibition method); cited from earlier work. (In general: In an ELISA, binding on a coated surface is turned into a signal by an enzyme label.)
The conditions of test [3]: ELISA with pre-incubation (inhibition method); cited from earlier work. This is another data set of the same source.

≈ marks a conversion by molar mass, not a printed value. Read-outs that look alike come from different tables or passages of the source.

With `COC(=O)C1=CO[C@@H](C)[C@@H]2CN3CCc4c([nH]c5ccc(OC)cc45)[C@@H]3C[C@H]12` [aricine], in test [1], the IC50 values worked out at 9.819 and the “cross-reactivity (%)” value was 1.90%. Turning to `CN(C)CCCN1c2ccccc2Sc2ccc(Cl)cc21` [chlorpromazine], in test [2], the IC50 (usually the concentration at which inhibition is half-maximal) was 0.00058 µg/mL (≈ 0.00182 µM). Turning to `CC1(C)C(C(=O)OC(C#N)c2cccc(Oc3ccccc3)c2)C1(C)C` (centres unmarked) [fenpropathrin], in test [3], the IC50 was 0.34 µg/mL (≈ 0.973 µM). As for `COC(=O)[C@H]1[C@H]2C[C@@H]3c4[nH]c5cc(OC)ccc5c4CCN3C[C@H]2C[C@@H](OC(=O)c2cc(OC)c(OC)c(OC)c2)[C@@H]1OC` [reserpine], in test [1], the IC50 values worked out at 9.889 and the “cross-reactivity (%)” value was 1.89%. In the same order, the values of corynantheidine are 1.854 and 10.08%.
